Measured values from ChEMBL document CHEMBL3046628, “Synthesis and herbicidal activity of 2-cyano-3-substituted-pyridinemethylaminoacrylates” (J Agric Food Chem, 2003).

Columns and labels:
[1] = test system: Medicago sativa; test: Post-emergence herbicidal activity against Medicago sativa (alfalfa) at 300 g/ha applied through spraying after first true leaf expanded; format: functional
How it was run: (§1)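 Seeds sown in 6 cm diameter plastic boxes containing artificial mixed soil. Amaranthus retroflexus seed was reproduced outdoors and stored at room temperature. Alfalfa and rape seed came from a crop institute.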

[2] = test system: Medicago sativa; test: Post-emergence herbicidal activity against Medicago sativa (alfalfa) at 75 g/ha applied through spraying after first true leaf expanded; format: functional; how it was run: as §1
[3] = test system: Brassica napus; test: Post-emergence herbicidal activity against Brassica napus (oilseed rape) at 1.5 kg/ha applied through spraying after first true leaf expanded; format: functional; how it was run: as §1
[4] = test system: Amaranthus retroflexus; test: Post-emergence herbicidal activity against Amaranthus retroflexus at 75 g/ha applied through spraying after first true leaf expanded; format: functional; how it was run: as §1
[5] = test system: Medicago sativa; test: Herbicidal activity against Medicago sativa (alfalfa) at 18.75 g/ha; format: functional
[6] = test system: Zea mays; test: Phytotoxicity against Zea mays (maize) at 750 g/ha; format: organism-based; details: in vivo
[7] = test system: Amaranthus retroflexus; test: Post-emergence herbicidal activity against Amaranthus retroflexus at 1.5 kg/ha applied through spraying after first true leaf expanded; format: functional; how it was run: as §1
[8] = test system: Medicago sativa; test: Herbicidal activity against Medicago sativa (alfalfa) at 37.50 g/ha; format: functional
[9] = test system: Medicago sativa; test: Post-emergence herbicidal activity against Medicago sativa (alfalfa) at 1500 g/ha applied through spraying after first true leaf expanded; format: functional; how it was run: as §1
[10] = test system: Medicago sativa; test: Herbicidal activity against Medicago sativa (alfalfa) at 75 g/ha; format: functional
[11] = test system: Amaranthus retroflexus; test: Post-emergence herbicidal activity against Amaranthus retroflexus at 1500 g/ha applied through spraying after first true leaf expanded; format: functional; how it was run: as §1
[12] = test system: Brassica napus; test: Post-emergence herbicidal activity against Brassica napus (oilseed rape) at 1500 g/ha applied through spraying after first true leaf expanded; format: functional; how it was run: as §1
[13] = test system: Amaranthus retroflexus; test: Post-emergence herbicidal activity against Amaranthus retroflexus at 300 g/ha applied through spraying after first true leaf expanded; format: functional; how it was run: as §1
[14] = test system: Brassica napus; test: Post-emergence herbicidal activity against Brassica napus (oilseed rape) at 300 g/ha applied through spraying after first true leaf expanded; format: functional; how it was run: as §1
[15] = test system: Medicago sativa; test: Herbicidal activity against Medicago sativa (alfalfa); format: functional
[16] = test system: Medicago sativa; test: Post-emergence herbicidal activity against Medicago sativa (alfalfa) at 1.5 kg/ha applied through spraying after first true leaf expanded; format: functional; how it was run: as §1
[17] = test system: Medicago sativa; test: Herbicidal activity against Medicago sativa (alfalfa) at 150 g/ha; format: functional
[18] = test system: Brassica napus; test: Post-emergence herbicidal activity against Brassica napus (oilseed rape) at 75 g/ha applied through spraying after first true leaf expanded; format: functional; how it was run: as §1
[19] = test system: Amaranthus retroflexus; test: Pre-emergence herbicidal activity against Amaranthus retroflexus at 1.5 kg/ha applied through spraying immediately after seed plantings; format: functional; how it was run: as §1
[20] = test system: Brassica napus; test: Pre-emergence herbicidal activity against Brassica napus (oilseed rape) at 1.5 kg/ha applied through spraying immediately after seed plantings; format: functional; how it was run: as §1
[21] = test system: Medicago sativa; test: Pre-emergence herbicidal activity against Medicago sativa (alfalfa) at 1.5 kg/ha applied through spraying immediately after seed plantings; format: functional; how it was run: as §1

SMILES | Activity [3] [%] | Activity [6] | Activity [7] [%] | Activity [16] [%] | Activity [19] [%] | Activity [20] [%] | Activity [21] [%] | also measured
CCOCCOC(=O)/C(C#N)=C(/NCc1ccc(Cl)nc1)SC | 80.6 | Non-toxic | 100 | 75 |  |  |  | Activity [1]: 57.5%; Activity [2]: 36.3%; Activity [4]: 52.3%; Activity [5]: 80.6%; Activity [8]: 88.9%; Activity [9]: 76.2%; Activity [10]: 95.3%; Activity [11]: 100%; Activity [12]: 100%; Activity [13]: 96.2%; Activity [14]: 100%; ED50 [15]: 4.35 g/ha; ED90 [15]: 39.3 g/ha; Activity [17]: 98.1%; Activity [18]: 36.8%
CCOCCOC(=O)/C(C#N)=C(/NCc1ccc(Cl)cc1)SC |  |  |  |  |  |  |  | Activity [5]: 59.3%; Activity [8]: 76.9%; Activity [10]: 80.6%; ED50 [15]: 8.85 g/ha; ED90 [15]: 193.95 g/ha; Activity [17]: 87%
CCOCCOC(=O)/C(C#N)=C(/NCc1ccc(Cl)cc1)C(C)C | 96.5 |  | 93.9 | 28.1 | 52.2 | 0 | 0 | 
CCCOc1ccc(CN/C(C)=C(/C#N)C(=O)OCCOCC)cn1 | 17 | Non-toxic | 31 | 34.2 | 23.4 | 0 | 17.8 | 
CCOCCOC(=O)/C(C#N)=C(/C)NCc1ccc(OC)nc1 | 69 | Non-toxic | 100 | 64 | 100 | 92.5 | 57.1 | 
CCOCCOC(=O)/C(C#N)=C\NCc1ccc(Cl)nc1 | 7.3 | Non-toxic | 18.3 | 15.8 | 12.2 | 21.8 | 14.8 | 
CCOCCOC(=O)/C(C#N)=C(/C)NCc1ccc(Cl)nc1 | 100 | Non-toxic | 100 | 100 | 93 | 100 | 66.4 | Activity [2]: 0%; Activity [4]: 18.3%; Activity [9]: 100%; Activity [11]: 100%; Activity [12]: 100%; Activity [18]: 14.6%
CCOCCOC(=O)/C(C#N)=C(/CC)NCc1ccc(Cl)nc1 | 100 | Non-toxic | 100 | 83.7 | 71.4 | 75 | 71.4 | Activity [1]: 62.8%; Activity [2]: 45.3%; Activity [4]: 88.4%; Activity [9]: 83.7%; Activity [11]: 100%; Activity [12]: 100%; Activity [13]: 100%; Activity [14]: 98.4%; Activity [18]: 94.1%
CCOCCOC(=O)/C(C#N)=C(\NCc1ccc(Cl)nc1)C(C)C | 100 | Non-toxic | 93.9 | 65.9 | 97.8 | 95.5 | 23 | Activity [1]: 45.3%; Activity [2]: 14%; Activity [4]: 72.1%; Activity [9]: 75.6%; Activity [11]: 100%; Activity [12]: 100%; Activity [13]: 93%; Activity [14]: 100%; Activity [18]: 89.4%
CCCCOc1ccc(CN/C(=C(/C#N)C(=O)OCCOCC)C(C)C)cn1 | 100 | Non-toxic | 100 | 41 | 10.1 | 6.3 | 0 | 
CCCOc1ccc(CN/C(=C(/C#N)C(=O)OCCOCC)C(C)C)cn1 | 100 | Non-toxic | 100 | 75.9 | 30.4 | 30.7 | 14.8 | 
CCOCCOC(=O)/C(C#N)=C(\NCc1ccc(OCC)nc1)C(C)C | 100 | Non-toxic | 100 | 45.8 | 50.7 | 54.8 | 10.1 | 
CCOCCOC(=O)/C(C#N)=C(\NCc1ccc(OC)nc1)C(C)C | 100 | Non-toxic | 100 | 53 | 71 | 100 | 32.9 | 
CCOc1ccc(CN/C(SC)=C(\C#N)C(=O)OCCOC)cn1 | 84.5 | Non-toxic | 70 | 55.3 | 31.3 | 5.1 | 0 | 
COCCOC(=O)/C(C#N)=C(/NCc1ccc(OC)nc1)SC | 90.1 | Non-toxic | 90 | 72.3 | 50 | 48.8 | 10 | 
COCCOC(=O)/C(C#N)=C(/NCc1cccnc1)SC | 6.4 | Non-toxic | 0 | 15.9 | 0 | 9.1 | 0 | 
CCCOc1ccc(CN/C(SC)=C(\C#N)C(=O)OCCOCC)cn1 | 96.8 | Non-toxic | 93.8 | 0 | 0 | 16.3 | 0 | 
CCOCCOC(=O)/C(C#N)=C(/NCc1ccc(OCC)nc1)SC | 100 | Non-toxic | 100 | 91.5 | 37.5 | 22 | 0 | 
CCOCCOC(=O)/C(C#N)=C(/NCc1ccc(OC)nc1)SC | 100 | Non-toxic | 100 | 80.9 | 56.3 | 68.3 | 36.4 | 
COC(=O)COC(=O)/C(C#N)=C(/NCc1ccc(Cl)nc1)SC | 0 | Non-toxic | 0 | 4.8 | 0 | 0 | 0 | 
CS/C(NCc1ccc(Cl)nc1)=C(/C#N)C(=O)N1CCOCC1 | 99.4 | Non-toxic | 100 | 75 | 0 | 0 | 0 | Activity [1]: 9.7%; Activity [2]: 0%; Activity [4]: 0%; Activity [9]: 75%; Activity [11]: 100%; Activity [12]: 99.4%; Activity [13]: 25%; Activity [14]: 0%; Activity [18]: 0%
CS/C(NCc1ccc(Cl)nc1)=C(/C#N)C(=O)OCC1CCCO1 (centres undefined) | 100 | Non-toxic | 98.8 | 64 | 14.3 | 54.2 | 16.7 | Activity [1]: 52.3%; Activity [2]: 41.9%; Activity [4]: 79.1%; Activity [9]: 64%; Activity [11]: 98.8%; Activity [12]: 100%; Activity [13]: 88.4%; Activity [14]: 97.3%; Activity [18]: 94.7%
C=CCOC(=O)/C(C#N)=C(/NCc1ccc(Cl)nc1)SCC | 100 | Non-toxic | 100 | 98.8 | 0 | 0 | 0 | 
C=CCOC(=O)/C(C#N)=C(/NCc1ccc(Cl)nc1)SC | 91.7 | Non-toxic | 100 | 100 | 0 | 0 | 0 | Activity [1]: 56.1%; Activity [2]: 15.9%; Activity [4]: 22.2%; Activity [9]: 100%; Activity [11]: 100%; Activity [12]: 91.7%; Activity [13]: 61.6%; Activity [14]: 82.7%; Activity [18]: 33.3%
